Experimental findings from ChEMBL document CHEMBL3244161, “Azabicycloalkanes as analgetics. 3. Structure-activity relationships of 1-phenyl-6-azabicyclo[3.2.1]octanes and absolute stereochemistry of (+)-1-(3-hydroxyphenyl)-6-methyl-6-azabicyclo[3.2.1]octane and its 7-endo-methyl derivative” (J Med Chem, 1977) are described below.

In series [1] the test system is Mus musculus. The series is described as follows: Analgesic activity in sc dosed mouse assessed as inhibition of AcOH-induced writhing. The format is functional. Conditions: Mus musculus, sc; read-out: ED50. (Writhing tests count abdominal constrictions after an irritant is injected.)
The subject of series [2] is Mus musculus. The series is described as follows: Analgesic activity in sc dosed mouse by hot-plate method. The format is functional. In general terms: In hot-plate and tail-flick tests a longer latency is read as antinociception.
Series [3] has as its system Mus musculus. Kind of series: Analgesic activity in sc dosed mouse assessed as time duration of activity by hot-plate method. The format is functional.
Series [4] is described as follows: (§1) Acute toxicity in sc dosed mouse. The format is organism-based. The settings on record: in vivo.
Series [5] deals with Oryctolagus cuniculus. Kind of series: Narcotic antagonist activity in iv dosed rabbit assessed as inhibition of morphine-induced respiratory depression. In kind it is functional. The procedure, abridged: (§2)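 Rabbits given test compound iv; read-out is antagonism of morphine-induced respiratory depression; expressed as AD50 in mg/kg or as % antagonism at a fixed dose.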
The subject of series [6] is Rhesus monkey. Kind of series: Narcotic antagonist activity in morphine-dependent rhesus monkey assessed as mild to moderate abstinence at 3 to 12 mg/kg. In kind it is functional, organism-based. The settings on record: Macaca mulatta. The procedure, abridged: (§3)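 Compound given to nonwithdrawn morphine-dependent monkeys; scored as precipitation of abstinence syndrome, with severity graded from mild to severe over the stated dose range.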

Series [7] deals with Rhesus monkey. The series is described as follows: Suppression of abstinence syndrome in morphine-dependent rhesus monkey at 6 mg/kg. In kind it is functional, organism-based. Further details: dose 6 mg/kg. The settings on record: Macaca mulatta.
The test system of series [8] is Mus musculus. Kind of series: Analgesic activity in mouse assessed as inhibition of AcOH-induced writhing up to 22.5 mg/kg, sc. The format is functional, organism-based. Further details: dose 22.5 mg/kg.
The test system of series [9] is Oryctolagus cuniculus. Kind of series: Narcotic antagonist activity in rabbit assessed as inhibition of morphine-induced respiratory depression at 5 mg/kg, iv. In kind it is functional. In short, it runs like this: as §2
In series [10] the test system is Rhesus monkey. Kind of series: Narcotic antagonist activity in morphine-dependent rhesus monkey assessed as mild to moderate abstinence at 5 to 20 mg/kg. In kind it is functional, organism-based. The settings on record: Macaca mulatta. In short, it runs like this:
as §3

In series [11] the test system is Rhesus monkey. Kind of series: Suppression of abstinence syndrome in morphine-dependent rhesus monkey at 10 mg/kg. The settings on record: Macaca mulatta. The format is functional, organism-based. Further details: dose 10 mg/kg.
Series [12] has as its system Rhesus monkey. Kind of series: Narcotic antagonist activity in morphine-dependent rhesus monkey assessed as moderate to severe abstinence at 1.5 to 12 mg/kg. The format is functional, organism-based. Conditions: Macaca mulatta. The procedure, abridged: as §3
Series [13] concerns Rhesus monkey. The series is described as follows: Suppression of abstinence syndrome in morphine-dependent rhesus monkey at 1.5 mg/kg. The format is functional, organism-based. Further details: dose 1.5 mg/kg. Conditions: Macaca mulatta.
For series [14], the system named is Mus musculus. Kind of series: Analgesic activity in mouse by hot-plate method up to 100 mg/kg, sc. The format is functional, organism-based. Further details: dose 100 mg/kg.
Series [15] relates to Rhesus monkey. Kind of series: Narcotic antagonist activity in morphine-dependent rhesus monkey assessed as mild to severe abstinence at 2.5 to 20 mg/kg. The format is functional, organism-based. Conditions: Macaca mulatta. The procedure, abridged: as §3
The test system of series [16] is Rhesus monkey. The series is described as follows: Suppression of abstinence syndrome in morphine-dependent rhesus monkey at 5 mg/kg. In kind it is functional, organism-based. The settings on record: Macaca mulatta. Further details: dose 5 mg/kg.
Series [17] deals with Rhesus monkey. Kind of series: Narcotic antagonist activity in morphine-dependent rhesus monkey assessed as precipitation of abstinence up to 8 mg/kg. Further details: dose 8 mg/kg. The format is functional, organism-based. Conditions: Macaca mulatta. The procedure, abridged: as §3
Series [18] concerns Rhesus monkey. Kind of series: Suppression of abstinence syndrome in morphine-dependent rhesus monkey at 8 mg/kg. In kind it is functional, organism-based. The arrangement: dose 8 mg/kg. The settings on record: Macaca mulatta.
The subject of series [19] is Rhesus monkey. The series is described as follows: Narcotic antagonist activity in morphine-dependent rhesus monkey assessed as mild to severe abstinence at 2 mg/kg. In kind it is functional, organism-based. The arrangement: dose 2 mg/kg. Conditions: Macaca mulatta. In short, it runs like this:
as §3

The test system of series [20] is Rhesus monkey. Kind of series: Suppression of abstinence syndrome in morphine-dependent rhesus monkey up to 16 mg/kg. In kind it is functional, organism-based. Further details: dose 16 mg/kg. The settings on record: Macaca mulatta.
The test system of series [21] is Oryctolagus cuniculus. Kind of series: Narcotic antagonist activity in rabbit assessed as inhibition of morphine-induced respiratory depression up to 1 mg/kg, iv. The arrangement: dose 1 mg/kg. In kind it is functional, organism-based. The procedure, abridged:
as §2

Series [22] deals with Rhesus monkey. Kind of series: Suppression of abstinence syndrome in morphine-dependent rhesus monkey up to 8 mg/kg. The settings on record: Macaca mulatta. In kind it is functional, organism-based. Further details: dose 8 mg/kg.
Series [23] deals with Rhesus monkey. The series is described as follows: Suppression of abstinence syndrome in morphine-dependent rhesus monkey up to 6 mg/kg. Further details: dose 6 mg/kg. In kind it is functional, organism-based. The settings on record: Macaca mulatta.
The subject of series [24] is Rhesus monkey. Kind of series: Narcotic antagonist activity in morphine-dependent rhesus monkey assessed as mild to severe abstinence at 2 to 8 mg/kg. In kind it is functional, organism-based. Conditions: Macaca mulatta. In short, it runs like this:
as §3

For series [25], the system named is Rhesus monkey. The series is described as follows: Suppression of abstinence syndrome in morphine-dependent rhesus monkey at 1 mg/kg. In kind it is functional, organism-based. Further details: dose 1 mg/kg. The settings on record: Macaca mulatta.
Series [26] relates to Mus musculus. The series is described as §1. In kind it is organism-based. Conditions: in vivo.
In series [27] the test system is Rhesus monkey. The series is described as follows: Narcotic antagonist activity in morphine-dependent rhesus monkey assessed as mild to severe abstinence at 1 to 8 mg/kg. The format is functional, organism-based. The settings on record: Macaca mulatta. The procedure, abridged:
as §3

Setting [28] is: Mus musculus, sc, read-out: ED50.

The source made the active and inactive calls. The rule behind the calls is not given here.

The term ED50 denotes the dose that gives a 50% effect, or the effect in half of the subjects. What is called LD50 is the dose at which mortality reaches 50%. `CN1C[C@]2(c3cccc(O)c3)CCC[C@H]1C2`: the ED50 in series [1] stood at 3.7 mg/kg; in series [2] (setting [28]) it was 3.6 mg/kg. Also, in series [3], the Time was 140 min. Further, the LD50 in series [4] is 90.7 mg/kg. Besides, the AD50 in series [5] worked out at 4.1 mg/kg. For the same compound, in [6], the result was Active. Besides, the result in series [7] was inactive.

Broadly, the inhibition in vivo is the share of the control response that was lost under treatment. Turning to `CN1C[C@@]2(c3cccc(O)c3)CCC[C@@H]1C2`, the result in series [8] and in series [11] was inactive. Besides, in series [2] (setting [28]), the ED50 was found to be 20 mg/kg. The same compound came in with an LD50 in series [4] of 156 mg/kg. The inhibition in vivo at 5 mg/kg in [9] came out at 41%. The outcome in series [10] was Active.

Take `Br.C[C@H]1N(C)[C@H]2CCC[C@]1(c1cccc(O)c1)C2`: the ED50 in series [1] is 1.2 mg/kg; in series [2] (setting [28]), 2.9 mg/kg. Besides, in series [3], the Time worked out at 148.6 min. The same compound gave an LD50 in series [4] of 123 mg/kg. Also, the inhibition in vivo at 5 mg/kg in series [9] was found to be 42%. For the same compound, the result in [12] was Active. For the same compound, in [13], the outcome was inactive.

`Br.C[C@@H]1N(C)[C@@H]2CCC[C@@]1(c1cccc(O)c1)C2`: the outcome in series [8], in series [14] and in series [16] was inactive. The LD50 in series [4] was 82.7 mg/kg. In addition, the inhibition in vivo at 5 mg/kg in series [9] came to 48%. The outcome in [15] was Active.

For `CN1CC2(c3cccc(O)c3)CCCC1C2` (racemic), the ED50 in [1] turned out to be 12.3 mg/kg; in series [2] (setting [28]), 14.3 mg/kg. In addition, in series [3], the Time was found to be 137 min. For the same compound, in [4], the LD50 came out at 133 mg/kg. In addition, the AD50 in series [5] is 3.1 mg/kg. Besides, the outcome in series [17] and in series [18] was inactive.

For the compound `CC1N(C)C2CCCC1(c1ccccc1)C2.Cl` (racemic), the ED50 in [1] and in series [2] (setting [28]) was 20 mg/kg throughout. In series [4], the LD50 was > 30 mg/kg. Moreover, the result in [11] was inactive.

For the compound `COc1cccc(C23CCCC(C2)N(CCCC(=O)c2ccc(F)cc2)C3)c1.Cl` (racemic), the figures for the 50% effective dose (ED50) in [1] and in series [2] (setting [28]) were 3 mg/kg and 4.2 mg/kg, respectively. Also, in [4], the LD50 was > 225 mg/kg. The outcome in series [19] and in series [20] was inactive.

On to `CCCCCCN1C2CCCC(c3cccc(O)c3)(C2)C1C.Cl` (racemic), for which the ED50 in series [1] worked out at 0.27 mg/kg. In addition, the LD50 in [4] worked out at 25.4 mg/kg. Further, the inhibition result in series [21] was “inactive”.

Regarding `CC1N(CC2CC2)C2CCCC1(c1cccc(O)c1)C2.Cl` (racemic), the values for the ED50 in series [1] and in series [2] (setting [28]) were 2.2 mg/kg and 5.8 mg/kg, respectively. Also, the LD50 in series [4] was 59.8 mg/kg. Besides, the AD50 in series [5] came out at 0.1 mg/kg. The result in [22] was inactive.

As to `CC1N(CCc2ccccc2)C2CCCC1(c1cccc(O)c1)C2.Cl` (racemic), the values for the ED50 in series [1] and in [2] (setting [28]) were 0.61 mg/kg and 0.3 mg/kg, respectively. The same compound gave an LD50 in series [4] of 27.6 mg/kg. Also, in series [21], the inhibition result was “inactive”. Moreover, in [23], the result was inactive.

On to `CC(=O)Oc1cccc(C23CCCC(C2)N(C)C3C)c1` (racemic), for which the outcome in series [18] was inactive.

Regarding `CC1N(C)C2CCCC1(c1cccc(O)c1)C2` (racemic; 8), the result in series [24] was Active. In series [25], the outcome was inactive.

For `Br.CC1N(C)C2CCCC1(c1cccc(O)c1)C2` (racemic; 9), the ED50 in series [1] came out at 4.9 mg/kg. The same compound displayed an LD50 in series [26] of 113.5 mg/kg.

For the compound `CC(=O)Oc1cccc(C23CCCC(C2)N(C)C3C)c1.Cl` (single isomer, unassigned; (+)), the results for the ED50 in series [1] and in series [2] were 2.4 mg/kg and 3.6 mg/kg, respectively. The same compound gave an LD50 in [26] of 129.5 mg/kg.

For `CC(=O)Oc1cccc(C23CCCC(C2)N(C)C3C)c1` (single isomer, unassigned; (+)), in series [27], the result was Active. For the same compound, the outcome in series [25] was inactive.

For `CC(=O)Oc1cccc(C23CCCC(C2)N(C)C3C)c1` (single isomer, unassigned; (-)), the outcome in series [8], in series [14] and in series [16] was inactive. In addition, the outcome in series [10] was Active.
